HIF act: HIF pathway transcriptional activators, primary screen, cell-based, U2OS HRE-luciferase, luminescence; activation, % at 7.5 µM (by protocol); 300,000 compounds, 0.32% hits; U2OS HRE-luciferase reporter; normalized: DMSO 0%, desferrioxamine 100%;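 active = mean activation of at least 10% of the iron chelator positive control signal, with at least half of replicates also reaching 10%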
SR-BI HDL uptake: inhibitors of SR-BI mediated HDL lipid uptake, primary screen, ldlA[mSR-BI] cells, fluorescence, single point; Scavenger receptor class B member 1 (Mus musculus), Q61009; ldlA[mSR-BI] CHO cells, DiI-HDL uptake fluorescence, 3 h; inhibition, % at 12.5 µM; 320,000 compounds, 0.96% hits; AID 488896, 2010;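 active = mean replicate inhibition of at least 70% and a set share of replicates each scoring 70 or more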
AHR activator: AHR activators, primary screen, cell-based, luminescence, luciferase reporter, human; Aryl hydrocarbon receptor (Homo sapiens), P35869; AHR-responsive luciferase reporter cells; activation, % at 5 µM; 320,000 compounds, 2.5% hits; AID 2796, 2010; in the data active = activation above about 47%
Target sequence (P35869 whole entry, looked up): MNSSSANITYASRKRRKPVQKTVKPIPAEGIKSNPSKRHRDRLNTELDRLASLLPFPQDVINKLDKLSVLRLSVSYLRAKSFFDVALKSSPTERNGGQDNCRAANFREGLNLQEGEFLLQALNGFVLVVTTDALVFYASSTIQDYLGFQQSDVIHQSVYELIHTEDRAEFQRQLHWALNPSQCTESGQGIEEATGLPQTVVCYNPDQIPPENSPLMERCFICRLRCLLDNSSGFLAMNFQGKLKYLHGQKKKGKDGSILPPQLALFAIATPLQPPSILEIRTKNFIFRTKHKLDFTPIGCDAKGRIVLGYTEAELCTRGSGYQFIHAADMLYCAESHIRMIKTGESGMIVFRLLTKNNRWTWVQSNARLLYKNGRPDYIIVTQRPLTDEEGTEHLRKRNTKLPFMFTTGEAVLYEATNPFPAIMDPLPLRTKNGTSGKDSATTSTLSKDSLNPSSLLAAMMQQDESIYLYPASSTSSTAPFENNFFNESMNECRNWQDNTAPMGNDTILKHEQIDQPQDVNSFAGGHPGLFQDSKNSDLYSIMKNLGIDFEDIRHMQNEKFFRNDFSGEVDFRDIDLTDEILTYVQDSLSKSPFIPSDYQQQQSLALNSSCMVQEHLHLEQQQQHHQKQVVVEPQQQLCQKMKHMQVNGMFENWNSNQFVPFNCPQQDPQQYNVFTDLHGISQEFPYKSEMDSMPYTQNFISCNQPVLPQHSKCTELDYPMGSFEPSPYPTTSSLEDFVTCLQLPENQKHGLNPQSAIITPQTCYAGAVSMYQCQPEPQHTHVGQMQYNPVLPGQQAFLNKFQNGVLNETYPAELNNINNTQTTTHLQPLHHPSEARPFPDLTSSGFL
GAA850 FXN act: FXN promoter activators, primary screen, cell-based, luciferase luminescence, HEK293 lucGAA850 | activation, % at 6 µM | 360,000 compounds, 0.56% hits | AID 540364, 2011 | HEK293 lucGAA850 FXN promoter luciferase reporter, 24 h; percent of 10 µM SAHA response;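 active = activation above the average of all compounds screened plus 3 SD, cutoff fixed separately per campaign, cut at about 7.5% in these data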
ABCB6 inh 2: ABCB6 transporter inhibitors, primary screen, K562-ABCB6 cells, flow cytometry, MLPCN library; 360,000 compounds, 0.19% hits; ATP-binding cassette sub-family B member 6 (Homo sapiens), Q9NP58; fluorescence ratio to DMSO, % at 10 µM; K562-ABCB6 porphyrin accumulation, 1 h; hits give low values; AID 602162, 2011;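 active = fluorescence ratio to DMSO below 75%, the collection mean minus 3 SD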;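 note: signal is porphyrin accumulated inside mitochondria; lower ratio means ABCB6 inhibition with less porphyrin fluorescence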
SR-BI uptake up: activators of SR-BI mediated DiI-HDL uptake, primary screen, ldlA[mSR-BI] CHO cells, DiI fluorescence; 320,000 compounds, 0.096% hits; activation, % at 12.5 µM; 3 h; 100 = double the neutral-control signal;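 active = mean replicate activation of at least 60% and every replicate at or above 60%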
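Test system: SR-BI-overexpressing, LDLR-lacking CHO cells; Medium: Ham's F12 with 0.5% BSA, HEPES 25 mM, pH 7.4; Schedule: 3 h, 37 °C; Technique: bottom-read fluorescence, 550/595 nm.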
Numbers stand for hits; n = inactive; x = no result shown. An excerpt weighted towards active compounds, which were near 3.9% of everything screened.

SMILES	HIF act	SR-BI HDL uptake	AHR activator	GAA850 FXN act	ABCB6 inh 2	SR-BI uptake up
c1ccc(-c2cnc(-c3cccnc3)o2)cc1	x	n	n	n	n	n
Cc1ccc([N+](=O)[O-])c(OCc2ncc(Cl)n2C)c1	n	x	55	n	n	x
Fc1ccc2nc(Nc3ccccc3)sc2c1	n	n	n	n	n	n
CC(=O)c1c(C)[nH]c(-c2ccccc2)nc1=S	n	n	66	n	n	n
COC(=O)C(=O)C/C(=N/Nc1ncnc2ccccc12)c1ccc(Cl)cc1	n	n	58	n	n	n
Cc1nnc(N2C(=O)C(O)=C(C(=O)c3ccco3)C2c2ccc(C(C)(C)C)cc2)s1 (centres undefined)	n	n	n	n	n	n
COc1ccc2c(c1OC)C(=O)N1N=C(c3ccc(F)cc3)CC21 (centres undefined)	n	n	n	n	n	n
Cc1nc2c(cc1C#N)C(=O)c1ccccc1-2	n	n	159	n	n	n
Cn1c2ccccc2c2cc(C(=O)N3CCN(CCO)CC3)sc21	n	n	68.4	n	n	n
O=C(Nc1ccc(NC(=O)N2CCN(c3ccccc3O)CC2)cc1)N1CCN(c2ccccc2O)CC1	n	74	n	n	n	n
COc1cc(NC(=O)c2cccs2)c(OC)cc1NC(=O)Cc1ccccc1	n	x	n	n	n	x
Cc1ccc(CN2CCSCC2)c(C)c1	n	n	n	n	n	n
Cc1ccccc1C(=O)Nc1nnc(SCC(=O)NC2CC2)s1	n	n	n	n	n	n
CCOc1ccc(N(CC(=O)Nc2ccc(C)c(C)c2)S(C)(=O)=O)cc1	n	n	51.5	n	n	n
CC(=O)Nc1nc(C)c(-c2csc(Nc3cccc(C(C)=O)c3)n2)s1	n	n	57	n	n	n
Cc1cc(-c2ccccc2)nc(N/N=C/c2ccc([N+](=O)[O-])cc2)n1	n	73	n	n	n	n
COc1cc(OC)c(OC)cc1/C=N/N(C)c1ccccc1	n	81	n	n	n	n
C#CCSc1nnc(-c2sc(-c3ccccc3)nc2C)n1C	n	74.4	n	n	n	n
CCOC(=O)C1=C(C)OC(N)=C(C#N)C1c1ccc(O)c(OC)c1 (centres undefined)	n	n	n	n	n	n
Cn1c(NC(=O)/C=C/c2ccccc2)cc(=O)n(C)c1=O	n	n	78	n	n	n
CCCN1C(=O)/C(=C/c2ccncc2)SC1=S	n	n	n	n	n	n
CC(=O)c1sc(N/N=C\c2c(O)ccc3ccccc23)nc1C	n	97.1	65.2	n	n	n
O=C1C(Nc2ccccc2)=C2CCCC=C2N1c1ccccc1	n	79	n	n	n	n
CCC(C)c1ccc(NC(=O)Nc2cccnc2)cc1 (centres undefined)	n	n	78.9	n	n	n
COc1ccc(OCc2cnc(Cl)s2)cc1	n	n	n	17.3	n	n
SMILES	HIF act	SR-BI HDL uptake	AHR activator	GAA850 FXN act	ABCB6 inh 2	SR-BI uptake up
CCOC(=O)C1CCCN(C(=O)c2cc3c(-c4cccc(OC)c4)nn(C)c3s2)C1 (centres undefined)	n	n	n	n	n	n
CSc1nc(C)c(CCOC(=O)c2ccccc2)c(=O)[nH]1	n	n	n	n	n	n
CCCCNC(NCCCC)=C(S(=O)(=O)CC)S(=O)(=O)CC	n	n	n	n	n	n
CN(C)S(=O)(=O)c1cc(NC(=O)[C@H](Cc2ccccc2)N2C(=O)c3ccccc3C2=O)ccc1Cl	n	n	71	n	n	n
Cn1cccc1C(=O)NC(=O)COC(=O)c1cc(S(=O)(=O)N2CCCCC2)ccc1Cl	46.0	81.1	n	n	n	n
O=C(Cn1c(Cc2ccccc2)nc2ccccc21)NCc1ccc2c(c1)OCO2	137	n	n	n	n	n
CC(C)(C)OC(=O)[C@H](Cc1ccccc1)NC(=O)c1[nH]cnc1C(=O)Nc1ccc(Cl)cc1	n	n	n	n	n	n
CCCCNc1cc(NC(C)=O)cc2cc(OC)c(OC)cc12	n	n	n	n	n	n
Cc1cc(-c2ccccc2)nc(Cl)c1C#N	n	n	76	n	n	n
CC1=NN(c2nc(-c3ccc(C)cc3)cs2)C(=O)C1N=Nc1ccccc1O (centres undefined)	n	152	51	n	n	n
C(=N/Nc1nccs1)/c1cccnc1	n	n	n	n	n	n
COc1cc(OC)c(C(=O)OCC(=O)Nc2cccc(S(=O)(=O)NC3=NCCCCC3)c2)cc1OC	x	n	x	n	n	n
CCCC(=O)Nc1cc(C)c2c(=O)oc3ccccc3c2n1	n	x	52.6	n	n	x
CC1=CC(=O)C=C(C)C1=NOS(=O)(=O)c1ccccc1	n	112	x	n	n	n
CN(Cc1ccccc1)C(=O)c1cccc(NC(=O)Cc2ccc(NC(=O)C3CCCN(C(=O)C4CCCCC4)C3)cc2)c1 (centres undefined)	x	75	x	n	n	n
O=C1C=C(c2ccc(F)nc2)C[C@@H](c2ccc3c(c2)OCO3)C1	x	n	58	n	n	n
O=C(C(=O)N1CCCc2ccccc21)c1c[nH]c2ccccc12	x	n	50.5	n	n	n
Cc1cccc(C)c1NC(=O)COC(=O)c1ccccc1Nc1ccccc1	n	82.1	n	n	n	n
CCOc1ccccc1NC(=O)c1c(Br)cnn1C	n	n	59	n	n	n
CC1(C)Cc2cccc(OCC(=O)NCc3cccs3)c2O1	n	n	n	n	n	n
CSc1ccccc1OCc1cc(C(=O)NC2CCOC(C)(C)C2)no1 (centres undefined)	n	n	n	n	n	n
CC(=O)c1cccc(NC(=O)C2C3C=CC(C3)C2C(=O)O)c1 (centres undefined)	n	n	n	n	n	n
Cn1c(=O)n(C)c2cc(/C=N/NC(=O)c3ccncc3)ccc21	n	x	n	x	x	x
CN1CCN(S(=O)(=O)c2cc([N+](=O)[O-])ccc2Cl)CC1	n	n	n	n	n	n
COc1ccc(-c2nc(NC(=O)c3ccc(OCC(=O)N4CCOCC4)c(OC)c3)sc2C)cc1	n	71	n	n	n	n
